In brackets after ≈: the same amount, converted by molar mass.
What was measured:
Format in all cases: functional
[1] = Antioxidant activity assessed as hydrogen peroxide radical scavenging activity
[2] = Antioxidant activity assessed as inhibition of superoxide radical-induced NBT reduction by alkaline DMSO method
[3] = Antitumor activity against mouse DLA cells after 3 hrs by trypan blue dye exclusion assay
Summary of the method: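 DLA cells were grown in the peritoneal cavity of albino mice (25-30 g) by i.p. injection of 1×10^6 cells/mL. Cells were harvested on day 15, washed three times in HBSS and adjusted to 2×10^6 cells/mL. Cells were exposed to graded drug concentrations in PBS (1:1 volume) for 3 h at 37 °C, 5% CO2. Viability was counted by haemocytometer after 1:1 mixing with 0.4% trypan blue, and % inhibition and CTC50 were calculated.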

Row | SMILES | IC50 [1] | IC50 [2] | CC50 [3]
1 | COc1ccc(/C=C/C(=O)c2ccc(Nc3c4ccccc4nc4ccccc34)cc2)cc1OC | > 1000 µg/mL | > 500 µg/mL | –
2 | NC1N=C(c2ccc([N+](=O)[O-])cc2)C=C(c2ccc(Nc3c4ccccc4nc4ccccc34)cc2)O1 (configuration not stated) | 24.03 µg/mL (≈ 49.3 µM) | 47.5 µg/mL (≈ 97.4 µM) | 725 µg/mL (≈ 1490 µM)
3 | O=C(/C=C/c1ccccc1)c1ccc(Nc2c3ccccc3nc3ccccc23)cc1 | > 1000 µg/mL | > 500 µg/mL | –
4 | O=C(/C=C/c1ccc(Cl)cc1Cl)c1ccc(Nc2c3ccccc3nc3ccccc23)cc1 | > 1000 µg/mL | > 500 µg/mL | –
5 | C/C=C/C(=O)c1ccc(Nc2c3ccccc3nc3ccccc23)cc1 | > 1000 µg/mL | > 500 µg/mL | –
6 | COc1cc(C2=NC(N)OC(c3ccc(Nc4c5ccccc5nc5ccccc45)cc3)=C2)ccc1O (configuration not stated) | 14.5 µg/mL (≈ 29.7 µM) | 24.02 µg/mL (≈ 49.2 µM) | 250 µg/mL (≈ 512 µM)
7 | NC1N=C(c2ccccc2Cl)C=C(c2ccc(Nc3c4ccccc4nc4ccccc34)cc2)O1 (configuration not stated) | 25.01 µg/mL (≈ 52.4 µM) | 32.05 µg/mL (≈ 67.2 µM) | 590 µg/mL (≈ 1240 µM)
8 | O=C(/C=C/c1cccc([N+](=O)[O-])c1)c1ccc(Nc2c3ccccc3nc3ccccc23)cc1 | > 1000 µg/mL | > 500 µg/mL | –
9 | NC1N=C(c2cccc(Cl)c2)C=C(c2ccc(Nc3c4ccccc4nc4ccccc34)cc2)O1 (configuration not stated) | 36.01 µg/mL (≈ 75.5 µM) | 37.43 µg/mL (≈ 78.5 µM) | 820 µg/mL (≈ 1720 µM)
10 | O=C(/C=C/c1ccc([N+](=O)[O-])cc1)c1ccc(Nc2c3ccccc3nc3ccccc23)cc1 | > 1000 µg/mL | > 500 µg/mL | –
11 | NC1N=C(c2cccc([N+](=O)[O-])c2)C=C(c2ccc(Nc3c4ccccc4nc4ccccc34)cc2)O1 (configuration not stated) | 12 µg/mL (≈ 24.6 µM) | 29.03 µg/mL (≈ 59.5 µM) | 600 µg/mL (≈ 1230 µM)
12 | NC1N=C(c2ccccc2)C=C(c2ccc(Nc3c4ccccc4nc4ccccc34)cc2)O1 (configuration not stated) | 17.23 µg/mL (≈ 38.9 µM) | 22.27 µg/mL (≈ 50.3 µM) | 425 µg/mL (≈ 960 µM)
13 | COc1ccc(C2=NC(N)OC(c3ccc(Nc4c5ccccc5nc5ccccc45)cc3)=C2)cc1OC (configuration not stated) | 18.06 µg/mL (≈ 35.9 µM) | 28.01 µg/mL (≈ 55.7 µM) | 190 µg/mL (≈ 378 µM)
14 | O=C(/C=C/c1ccc(Cl)cc1)c1ccc(Nc2c3ccccc3nc3ccccc23)cc1 | > 1000 µg/mL | > 500 µg/mL | –
15 | O=C(/C=C/c1cccc(Cl)c1)c1ccc(Nc2c3ccccc3nc3ccccc23)cc1 | > 1000 µg/mL | > 500 µg/mL | –
16 | O=C1O[C@H]([C@@H](O)CO)C(O)=C1O [ASCORBIC ACID] | 18.6 µg/mL (≈ 106 µM) | 24.77 µg/mL (≈ 141 µM) | –
17 | NC1N=C(c2ccc(Cl)cc2Cl)C=C(c2ccc(Nc3c4ccccc4nc4ccccc34)cc2)O1 (configuration not stated) | 20.03 µg/mL (≈ 39.2 µM) | 28.02 µg/mL (≈ 54.8 µM) | 180 µg/mL (≈ 352 µM)
18 | COc1cc(/C=C/C(=O)c2ccc(Nc3c4ccccc4nc4ccccc34)cc2)ccc1O | > 1000 µg/mL | > 500 µg/mL | –
19 | NC1N=C(c2ccc(Cl)cc2)C=C(c2ccc(Nc3c4ccccc4nc4ccccc34)cc2)O1 (configuration not stated) | 30.01 µg/mL (≈ 62.9 µM) | 68.13 µg/mL (≈ 143 µM) | 640 µg/mL (≈ 1340 µM)
20 | O=C(/C=C/c1ccccc1Cl)c1ccc(Nc2c3ccccc3nc3ccccc23)cc1 | > 1000 µg/mL | > 500 µg/mL | –
21 | CC1=NC(N)OC(c2ccc(Nc3c4ccccc4nc4ccccc34)cc2)=C1 (configuration not stated) | 14.2 µg/mL (≈ 37.3 µM) | 26.3 µg/mL (≈ 69.1 µM) | 140 µg/mL (≈ 368 µM)

From ChEMBL document CHEMBL2086275, “Docking studies, synthesis, characterization of some novel oxazine substituted 9-anilinoacridine derivatives and evaluation for their antioxidant and anticancer activities as topoisomerase II inhibitors” (Eur J Med Chem, 2012)
